According to ChEMBL document CHEMBL1142610, “Phenanthroquinolizidine alkaloids from the roots of Boehmeria pannosa potently inhibit hypoxia-inducible factor-1 in AGS human gastric cancer cells” (J Nat Prod, 2006):
Calls of active or inactive are those of the source. The calls are words filed in the database; no cut-off is given here.

How the values were obtained:
[1] = molecular target: T1, Hypoxia inducible factors; HIF-1-alpha, HIF-2-alpha (Homo sapiens, UniProt Q16665+Q99814); assay: Inhibition of hypoxia-induced HIF1 activation in human AGS cells at 100 nM after 16 hrs by pGL3-HRE-luciferase reporter gene assay; format: cell-based
Method in brief: (§1)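 AGS cells transiently cotransfected with pGL3-HRE-Luc (six HRE copies from human VEGF gene) plus pRL-CMV, plated 4 × 10^4 cells/well, grown 48 h. Then treated with graded concentrations and held 16 h in hypoxia (1% O2, 94% N2, 5% CO2). Dual-luciferase read-out, firefly normalized to renilla. 17-DMAG positive control. At least three independent experiments.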

[2] = molecular target: Aryl hydrocarbon receptor nuclear translocator (Homo sapiens) (UniProt P27540); assay: Inhibition of hypoxia-induced HIF1beta protein accumulation in human AGS cells after 12 hrs by Western blot; format: cell-based
Method in brief: (§2)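 AGS cells plated at 1.5 × 10^5 cells/cm2 and left overnight at 37 °C. Pretreated 1 h with graded concentrations, then 12 h hypoxia (1% O2, 94% N2, 5% CO2, 37 °C). Total lysates (50 µg) run on 6% SDS-PAGE. Blotted with monoclonal anti-HIF-1α or anti-HIF-1β, ECL detection. TOPO I served as loading control. At least three experiments.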

[3] = molecular target: Hypoxia-inducible factor 1-alpha (Homo sapiens) (UniProt Q16665); assay: Inhibition of hypoxia-induced HIF1alpha protein accumulation in human AGS cells after 12 hrs by Western blot; format: cell-based; method in brief: as §2
AGS = assay: Inhibition of hypoxia-induced VEGF expression in human AGS cells after 16 hrs by RT-PCR analysis; format: functional, cell-based
Method in brief: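 AGS cells at 1.5 × 10^5 cells/cm2 pretreated 1 h with graded concentrations, then 16 h hypoxia (1% O2). Total RNA isolated and VEGF transcript detected by RT-PCR: 25 cycles (94 °C 30 s, 58 °C 30 s, 72 °C 1 min). Products run on 2% agarose with ethidium bromide staining. At least three experiments.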

[4] = molecular target: T1, Hypoxia inducible factors; HIF-1-alpha, HIF-2-alpha; assay: Inhibition of hypoxia-induced HIF1 activation in human AGS cells after 16 hrs by pGL3-HRE-luciferase reporter gene assay; format: cell-based; method in brief: as §1
[5] = Inhibition of hypoxia-induced HIF1 activation; method in brief: as §1
[6] = molecular target: T1, Hypoxia inducible factors; HIF-1-alpha, HIF-2-alpha; assay: Inhibition of hypoxia-induced HIF1 activation in human AGS cells at 300 nM after 16 hrs by pGL3-HRE-luciferase reporter gene assay; format: cell-based; method in brief: as §1

Aryl hydrocarbon receptor nuclear translocator (Homo sapiens), sequence (P27540 whole entry): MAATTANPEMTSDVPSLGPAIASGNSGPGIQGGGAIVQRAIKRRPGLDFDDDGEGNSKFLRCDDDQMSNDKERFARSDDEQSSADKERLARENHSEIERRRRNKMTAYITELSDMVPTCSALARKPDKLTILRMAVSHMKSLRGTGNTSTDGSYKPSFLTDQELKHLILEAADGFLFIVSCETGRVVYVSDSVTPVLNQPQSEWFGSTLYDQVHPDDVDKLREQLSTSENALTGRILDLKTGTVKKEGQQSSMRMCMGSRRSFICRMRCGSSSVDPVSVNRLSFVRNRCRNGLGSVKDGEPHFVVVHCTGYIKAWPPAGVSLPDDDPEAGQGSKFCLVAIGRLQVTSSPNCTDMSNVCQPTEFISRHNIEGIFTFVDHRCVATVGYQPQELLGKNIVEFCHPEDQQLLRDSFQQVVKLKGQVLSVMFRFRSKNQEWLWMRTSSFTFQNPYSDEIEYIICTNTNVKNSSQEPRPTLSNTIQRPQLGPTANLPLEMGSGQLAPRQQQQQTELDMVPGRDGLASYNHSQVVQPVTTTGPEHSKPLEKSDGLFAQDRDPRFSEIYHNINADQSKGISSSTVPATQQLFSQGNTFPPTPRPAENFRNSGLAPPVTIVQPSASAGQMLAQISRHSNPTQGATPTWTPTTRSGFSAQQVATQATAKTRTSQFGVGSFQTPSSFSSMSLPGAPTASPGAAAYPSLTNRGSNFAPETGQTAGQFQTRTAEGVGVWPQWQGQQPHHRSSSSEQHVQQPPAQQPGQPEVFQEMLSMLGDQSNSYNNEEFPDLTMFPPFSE
Hypoxia-inducible factor 1-alpha (Homo sapiens), sequence (Q16665 whole entry, looked up): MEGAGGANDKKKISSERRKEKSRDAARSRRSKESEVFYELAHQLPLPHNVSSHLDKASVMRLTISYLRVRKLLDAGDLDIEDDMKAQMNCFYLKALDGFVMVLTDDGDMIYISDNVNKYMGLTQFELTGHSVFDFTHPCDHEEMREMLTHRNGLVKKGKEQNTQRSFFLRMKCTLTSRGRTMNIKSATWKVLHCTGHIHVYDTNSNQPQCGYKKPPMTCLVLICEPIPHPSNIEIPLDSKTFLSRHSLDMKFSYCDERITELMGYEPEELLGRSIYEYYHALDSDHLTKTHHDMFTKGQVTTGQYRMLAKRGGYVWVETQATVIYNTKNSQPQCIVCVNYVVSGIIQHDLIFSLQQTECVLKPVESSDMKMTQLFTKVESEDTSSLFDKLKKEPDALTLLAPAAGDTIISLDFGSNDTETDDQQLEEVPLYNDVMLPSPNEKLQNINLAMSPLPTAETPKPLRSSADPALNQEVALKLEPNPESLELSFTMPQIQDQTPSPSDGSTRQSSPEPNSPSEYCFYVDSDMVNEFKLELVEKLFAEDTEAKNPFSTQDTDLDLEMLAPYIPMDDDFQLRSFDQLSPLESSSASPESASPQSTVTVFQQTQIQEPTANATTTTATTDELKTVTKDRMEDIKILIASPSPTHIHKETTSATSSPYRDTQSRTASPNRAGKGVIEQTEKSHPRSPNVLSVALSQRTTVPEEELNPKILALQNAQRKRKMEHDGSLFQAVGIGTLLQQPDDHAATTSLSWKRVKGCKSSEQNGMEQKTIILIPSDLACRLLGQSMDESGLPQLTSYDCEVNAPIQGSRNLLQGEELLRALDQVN

| IC50 [5] [nM] | Activity [6] | Compound | Activity [1] | Activity [2] | Activity [3] | Activity (AGS) | IC50 [4] [nM] |
| --- | --- | --- | --- | --- | --- | --- | --- |
| – | – | COc1ccc2c3c(c4cc(OC)c(OC)cc4c2c1)C[C@H]1CCCCN1C3 [CRYPTOPLEURINE] | Active | inactive | Dose-dependent effect | Dose-dependent effect | 8.7 |
| 3 | – | COc1ccc([C@@H](O)[C@@H](C)Oc2ccc([C@H]3O[C@H](c4ccc(O[C@H](C)[C@H](O)c5ccc6c(c5)OCO6)c(OC)c4)[C@H](C)[C@H]3C)cc2OC)cc1OC [MANASSANTIN B] | – | – | – | – | – |
| – | Active | COc1ccc2c3c(c4cc(OC)c(OC)cc4c2c1)[C@@H](O)[C@H]1CCCCN1C3 | – | inactive | Dose-dependent effect | – | 48.1 |
